Assay results reported in ChEMBL document CHEMBL1157165, “Design and synthesis of dual inhibitors of HIV reverse transcriptase and integrase: introducing a diketoacid functionality into delavirdine” (Bioorg Med Chem, 2008).
pEC50, pIC50: −log10 of the molar value.

Experiments:
[1] = Inhibition of HIV reverse transcriptase; parameters: species or system Human immunodeficiency virus
Outline: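 Scintillation proximity assay: beads carry a biotin-linked poly(A) template with oligo(T) primer. Reaction incubated 3 h at 37 °C, stopped with stop buffer, counted 1 min per sample on a beta counter; IC50 reported.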

[2] = Inhibition of HIV integrase expressed in Escherichia coli BL21; parameters: species or system Human immunodeficiency virus
Outline: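 IN made in E. coli BL21(DE3) by IPTG induction. 600 nM IN stock in 10 mM HEPES pH 7.5, 10 mM MnCl2, 1 mM DTT, 10% glycerol, BSA, Brij-35, preincubated with compound or DMSO 10 min at room temperature. Reaction started with annealed 5'-biotin/3'-cy5 duplex (50 nM stock), 2 h at 37 °C. Product captured on streptavidin plate, washed with NaOH denaturing buffer, eluted in formamide, fluorescence read.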

[3] = tested on: Human immunodeficiency virus 1; experiment: Antiviral activity against HIV1 by cell-based assay; type: functional, organism-based
Outline: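 Cytoprotection assay: CEM-SS cells or human PBMCs mixed with HIV-1 strain IIIB or RF in presence of compound, 6 days. Virus pre-titered to give 70–95% loss of viability in virus-control wells; cell, toxicity and colorimetric controls included. Viability by MTS or XTT dye reduction; EC50 = concentration inhibiting virus replication by 50%.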

Row | Compound | pIC50 [1] | pIC50 [2] | pEC50 [3]
1 | CC(C)Nc1cccnc1N1CCN(C(=O)c2cc3cccc(C(=O)/C=C(\O)C(=O)O)c3[nH]2)CC1 | < 4.00 | < 4.00 | < 5.00
2 | CC(C)Nc1cccnc1N1CCN(C(=O)c2[nH]c3ccc(C(=O)/C=C(\O)C(=O)O)cc3c2Br)CC1 | 6.92 | 5.41 | 6.10
3 | CC(C)Nc1cccnc1N1CCN(C(=O)c2[nH]c3c(C(=O)/C=C(\O)C(=O)O)cccc3c2Br)CC1 | < 4.00 | 4.12 | < 5.00
4 | CC(C)Nc1cccnc1N1CCN(C(=O)c2[nH]c3ccc(C(=O)/C=C(\O)C(=O)O)cc3c2Cl)CC1 | 5.96 | 5.33 | 6.01
5 | CC(C)Nc1cccnc1N1CCN(C(=O)c2[nH]c3c(C(=O)/C=C(\O)C(=O)O)cccc3c2Cl)CC1 | < 4.00 | < 4.00 | < 5.00
6 | CC(C)Nc1cccnc1N1CCN(C(=O)c2cc3cc(C(=O)/C=C(\O)C(=O)O)ccc3[nH]2)CC1 | 8.23 | 4.96 | 6.28
7 | CC(C)Nc1cccnc1N1CCN(C(=O)c2cc3cc(NS(C)(=O)=O)ccc3[nH]2)CC1 [DELAVIRDINE] | 7.44 | < 4.00 | 7.68
